Laboratory results reported in PMC3823230 (Journal of Cellular and Molecular Medicine, 2012).
Where a name gives a salt, the structure may show the parent alone. Read-outs that look alike come from different tables or passages of the source.

What was measured:
[1] = system: antibiotic-resistant strain (A–E) of P. aeruginosa; assay: MIC against antibiotic-resistant strains; assay type: cell-based, Pseudomonas aeruginosa; details: for MIC, P. aeruginosa strain A / Resistance/sensitivity class, strain A: antibiotic-resistant strain A; for MIC, P. aeruginosa strain B / Resistance/sensitivity class, strain B: antibiotic-resistant strain B; for MIC, P. aeruginosa strain C / Resistance/sensitivity class, strain C: antibiotic-resistant strain C; for MIC, P. aeruginosa strain D / Resistance/sensitivity class, strain D: antibiotic-resistant strain D; for MIC, P. aeruginosa strain E / Resistance/sensitivity class, strain E: antibiotic-resistant strain E; for MIC: Pseudomonas aeruginosa
[2] = system: C57BL/6 db/db mice, punch biopsy wounds; assay: Diabetic mouse wound-healing model; assay type: in vivo; details: topical 100 μg/ml
[3] = system: NIBS minipigs, full-thickness excisional wounds; assay: Porcine wound-healing model; assay type: in vivo, pig; details: anti-vWF staining; in comparison to control group; N = 6
How it was run: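 Three male NIBS minipigs (32.0–33.5 kg) premedicated with ketamine 500 mg/body under isoflurane 2–4%. Four 25 mm, 10 mm-deep full-thickness excisional wounds per side abdomen, 30 mm apart. Peptide 100 μg/ml or saline (200 μl/site) applied on days 0, 2, 4, 6, 8, 10 under polyurethane dressing. Day-12 frozen sections were acetone-fixed (−20°C, 15 min), and capillary EC immunostained with anti-vWF (1:200).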

[4] = system: db/db mice wounds with methicillin-resistant S. aureus; assay: Diabetic mouse infectious; assay type: in vivo
How it was run: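 Male C57BL/6 db/db mice, n = 6–8 per group, backs depilated 3 days before surgery. Under anaesthesia, 15 mm dorsal punch biopsy wounds received 100 μl MRSA (1 × 10^4 cfu/ml) topically, with or without peptide (100 μg/ml) or saline, under semi-permeable polyurethane dressing. Dosing and photographic wound-area measurement on days 0, 2, 4, 7, 9, 11, 14, 16. Means ± S.E.M.; ANOVA with Fisher's PLSD.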

[5] = read-out: MIC, P. aeruginosa strain A
[6] = read-out: MIC, P. aeruginosa strain B
[7] = read-out: MIC, P. aeruginosa strain C
[8] = read-out: MIC, P. aeruginosa strain D
[9] = read-out: MIC, P. aeruginosa strain E

Compound | Resistance/sensitivity class, strain A [1] | Resistance/sensitivity class, strain B [1] | Resistance/sensitivity class, strain C [1] | Resistance/sensitivity class, strain D [1] | MIC [1, 5] [µg/mL] | MIC [1, 6] [µg/mL] | MIC [1, 7] [µg/mL] | MIC [1, 8] [µg/mL] | MIC [1, 9] [µg/mL] | Resistance/sensitivity class, strain E [1] | also measured
Gentamicin sulfate [GM] | R | S | R | S | – | – | – | – | – | – | MIC, P. aeruginosa strain A [1]: > 8 µg/mL; MIC, P. aeruginosa strain B [1]: < 4 µg/mL; MIC, P. aeruginosa strain C [1]: > 8 µg/mL; MIC, P. aeruginosa strain D [1]: < 4 µg/mL; MIC, P. aeruginosa strain E [1]: 8 µg/mL
C[C@H]1COc2c(N3CCN(C)CC3)c(F)cc3c(=O)c(C(=O)O)cn1c23 [LVFX, levofloxacin hydrate] | S | S | S | S | < 2 | < 2 | < 2 | 4 | > 4 | R | –
O=C(O)c1cn(C2CC2)c2cc(N3CCNCC3)c(F)cc2c1=O [CPFX, Ciprofloxacin hydrochloride] | – | – | – | – | < 1 | < 1 | < 1 | < 1 | > 2 | – | –
CC(C)(O/N=C(\C(=O)N[C@@H]1C(=O)N2C(C(=O)[O-])=C(C[n+]3ccccc3)CS[C@H]12)c1csc(N)n1)C(=O)O [CAZ, ceftazidime hydrate] | S | S | S | S | < 8 | < 8 | < 8 | < 8 | > 32 | R | –
C[C@@H]1O[C@@H]1P(=O)(O)O [FOM, fosfomycin sodium] | R | R | R | R | > 16 | > 16 | > 16 | > 16 | > 16 | R | –
LL37: well-known antimicrobial peptide with angiogenic effects | – | – | – | – | – | – | – | – | – | – | Blood flow around the wound (LDI), diabetic mouse ([2]; 3 days after operation, compared with control group): significantly increased the blood flow; Spontaneous S. aureus infection of wounds during experiment ([2]; db/db mice): none of the mice; Wound size, diabetic mouse ([2]; db/db mice, day 14, versus control): significantly decreased wound size; Microcapillary density, porcine wound [3]: significantly increased; Yellow pus on MRSA-infected wounds ([4]; MRSA 1 x 10^4 cfu/ml, co-treatment 100 μg/ml): attenuated the increase of yellow pus; Infectious wound size ([4]; MRSA, 100 μg/ml, days 11, 14 and 16 after treatment): significantly decreased wound size
C[C@H]1[C@H](NC(=O)/C(=N\OC(C)(C)C(=O)O)c2csc(N)n2)C(=O)N1S(=O)(=O)O [AZT, aztreonam] | S | R | S | S | < 8 | > 16 | < 8 | < 8 | > 16 | R | –
NC[C@H]1O[C@H](O[C@H]2[C@H](O)[C@@H](O[C@H]3O[C@H](CO)[C@@H](O)[C@H](N)[C@H]3O)[C@H](N)C[C@@H]2N)[C@H](N)C[C@@H]1O [TOB, tobramycin] | R | S | R | S | > 8 | < 4 | > 8 | < 4 | < 4 | S | –
CCN1CCN(C(=O)N[C@@H](C(=O)N[C@@H]2C(=O)N3C(C(=O)O)=C(CSc4nnnn4C)CS[C@H]23)c2ccc(O)cc2)C(=O)C1=O [CPZ, cefoperazone sodium] | S | – | S | S | < 16 | 32 | < 16 | < 16 | > 32 | R | –
CO/N=C(\C(=O)N[C@@H]1C(=O)N2C(C(=O)O)=C(C[N+]3(C)CCCC3)CS[C@H]12)c1csc(N)n1.Cl.O.[Cl-] [CFPM, cefepime hidrochloride hydrate] | – | – | – | – | – | – | – | – | – | – | MIC, P. aeruginosa strain A [1]: < 8 µg/mL; MIC, P. aeruginosa strain B [1]: < 8 µg/mL; MIC, P. aeruginosa strain C [1]: < 8 µg/mL; MIC, P. aeruginosa strain D [1]: < 8 µg/mL; MIC, P. aeruginosa strain E [1]: > 16 µg/mL
